Assay results reported in ChEMBL document CHEMBL1123208, “Quantitative structure-activity relationship of the mutagenicity of substituted N-nitroso-N-benzylmethylamines: possible implications for carcinogenicity” (J Med Chem, 1986).

Columns and labels:
[1] = Concentration in nmol/plate to induce 50 revertants/plate.; format: ADME
Procedure, shortened: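 Ames plate incorporation, S. typhimurium TA 1535, Aroclor-induced male hamster liver S9; duplicate plates, 10-point range 1–1000 µg/plate; 37 °C, 48 h; revertants counted by hand tally. Potency index: concentration (nmol/plate) inducing 50 revertants/plate, taken from linear portion of dose–response curve.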

[2] = system: Salmonella typhimurium; test: compound was tested for mutagenicity against Salmonella tester strain TA 1535 with out hamster S9 mix (3 mg/plate) in cells at dose of 500 ug
[3] = system: Salmonella typhimurium; test: Mutagenicity against Salmonella tester strain TA 1535 without hamster S9 mix (3 mg/plate) in cells.; format: functional, Salmonella enterica subsp. enterica serovar Typhimurium
[4] = system: Salmonella typhimurium; test: compound was tested for mutagenicity against Salmonella tester strain TA 1535 with hamster S9 mix (3 mg/plate) in cells at dose of 500 ug
[5] = system: Salmonella typhimurium; test: compound was tested for mutagenicity against Salmonella tester strain TA 1535 with out hamster S9 mix (3 mg/plate) in cells at dose of 25 ug; format: functional, Salmonella enterica subsp. enterica serovar Typhimurium
Procedure, shortened: (§1)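 Plate incorporation assay in S. typhimurium TA 1535 without S9 activation. Compound in Me2SO, 1–1000 µg/plate, duplicate plates, mean revertants/plate; incubated 37 °C for 48 h, colonies hand-counted. Positive if two consecutive doses gave revertants more than twice the concurrent control mean.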

[6] = system: Salmonella typhimurium; test: compound was tested for mutagenicity against Salmonella tester strain TA 1535 with out hamster S9 mix (3 mg/plate) in cells at dose of 500 ug; format: functional, Salmonella enterica subsp. enterica serovar Typhimurium; procedure, shortened: as §1
[7] = system: Salmonella typhimurium; test: compound was tested for mutagenicity against Salmonella tester strain TA 1535 with hamster S9 mix (3 mg/plate) in cells at dose of 50 ug; format: functional, Salmonella enterica subsp. enterica serovar Typhimurium
Procedure, shortened: (§2)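 Plate incorporation assay in S. typhimurium TA 1535 with Aroclor-induced male hamster liver S9 (3 mg/plate). Compound in Me2SO, 1–1000 µg/plate, duplicate plates, mean revertants/plate; incubated 37 °C for 48 h, colonies hand-counted. Positive if two consecutive doses gave revertants more than twice the concurrent control mean.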

[8] = system: Salmonella typhimurium; test: compound was tested for mutagenicity against Salmonella tester strain TA 1535 with hamster S9 mix (3 mg/plate) in cells at dose of 500 ug; format: functional, Salmonella enterica subsp. enterica serovar Typhimurium; procedure, shortened: as §2
[9] = system: Salmonella typhimurium; test: compound was tested for mutagenicity against Salmonella tester strain TA 1535 with hamster S9 mix (3 mg/plate) in cells at dose of 2.5 ug; format: functional, Salmonella enterica subsp. enterica serovar Typhimurium; procedure, shortened: as §2
[10] = system: Salmonella typhimurium; test: compound was tested for mutagenicity against Salmonella tester strain TA 1535 with out hamster S9 mix (3 mg/plate) in cells at dose of 1 ug; format: functional, Salmonella enterica subsp. enterica serovar Typhimurium; procedure, shortened: as §1
[11] = system: Salmonella typhimurium; test: compound was tested for mutagenicity against Salmonella tester strain TA 1535 with hamster S9 mix (3 mg/plate) in cells at dose of 100 ug; format: functional, Salmonella enterica subsp. enterica serovar Typhimurium; procedure, shortened: as §2
[12] = system: Salmonella typhimurium; test: compound was tested for mutagenicity against Salmonella tester strain TA 1535 with out hamster S9 mix (3 mg/plate) in cells at dose of 100 ug; format: functional, Salmonella enterica subsp. enterica serovar Typhimurium; procedure, shortened: as §1
[13] = system: Salmonella typhimurium; test: (§3) compound was tested for mutagenicity against Salmonella tester strain TA 1535 with out hamster S9 mix (3 mg/plate) in cells at dose of 50 ug; format: functional, Salmonella enterica subsp. enterica serovar Typhimurium; procedure, shortened: as §1
[14] = system: Salmonella typhimurium; test: compound was tested for mutagenicity against Salmonella tester strain TA 1535 with out hamster S9 mix (3 mg/plate) in cells at dose of 1000 ug; format: functional, Salmonella enterica subsp. enterica serovar Typhimurium; procedure, shortened: as §1
[15] = system: Salmonella typhimurium; test: compound was tested for mutagenicity against Salmonella tester strain TA 1535 with out hamster S9 mix (3 mg/plate) in cells at dose of 5 ug; format: functional, Salmonella enterica subsp. enterica serovar Typhimurium; procedure, shortened: as §1
[16] = system: Salmonella typhimurium; test: compound was tested for mutagenicity against Salmonella tester strain TA 1535 with out hamster S9 mix (3 mg/plate) in cells at dose of 250 ug; format: functional, Salmonella enterica subsp. enterica serovar Typhimurium; procedure, shortened: as §1
[17] = system: Salmonella typhimurium; test: compound was tested for mutagenicity against Salmonella tester strain TA 1535 with out hamster S9 mix (3 mg/plate) in cells.; format: functional, Salmonella enterica subsp. enterica serovar Typhimurium; procedure, shortened: as §1
[18] = system: Salmonella typhimurium; test: compound was tested for mutagenicity against Salmonella tester strain TA 1535 with hamster S9 mix (3 mg/plate) in cells at dose of 25 ug; format: functional, Salmonella enterica subsp. enterica serovar Typhimurium; procedure, shortened: as §2
[19] = system: Salmonella typhimurium; test: compound was tested for mutagenicity against Salmonella tester strain TA 1535 with hamster S9 mix (3 mg/plate) in cells at dose of 5 ug; format: functional, Salmonella enterica subsp. enterica serovar Typhimurium; procedure, shortened: as §2
[20] = system: Salmonella typhimurium; test: compound was tested for mutagenicity against Salmonella tester strain TA 1535 with hamster S9 mix (3 mg/plate) in cells at dose of 250 ug; format: functional, Salmonella enterica subsp. enterica serovar Typhimurium; procedure, shortened: as §2
[21] = system: Salmonella typhimurium; test: compound was tested for mutagenicity against Salmonella tester strain TA 1535 with hamster S9 mix (3 mg/plate) in cells at dose of 1000 ug; format: functional, Salmonella enterica subsp. enterica serovar Typhimurium; procedure, shortened: as §2
[22] = system: Salmonella typhimurium; test: compound was tested for mutagenicity against Salmonella tester strain TA 1535 with hamster S9 mix (3 mg/plate) in cells at dose of 10 ug; format: functional, Salmonella enterica subsp. enterica serovar Typhimurium; procedure, shortened: as §2
[23] = system: Salmonella typhimurium; test: compound was tested for mutagenicity against Salmonella tester strain TA 1535 with hamster S9 mix (3 mg/plate) in cells at dose of 1 ug; format: functional, Salmonella enterica subsp. enterica serovar Typhimurium; procedure, shortened: as §2
[24] = system: Salmonella typhimurium; test: compound was tested for mutagenicity against Salmonella tester strain TA 1535 with out hamster S9 mix (3 mg/plate) in cells at dose of 2.5 ug; format: functional, Salmonella enterica subsp. enterica serovar Typhimurium; procedure, shortened: as §1
[25] = system: Salmonella typhimurium; test: compound was tested for mutagenicity against Salmonella tester strain TA 1535 with hamster S9 mix (3 mg/plate) in cells. Activity expressed as no. of cells; format: functional, Salmonella enterica subsp. enterica serovar Typhimurium; procedure, shortened: as §2
[26] = system: Salmonella typhimurium; test: compound was tested for mutagenicity against Salmonella tester strain TA 1535 with hamster S9 mix (3 mg/plate) in cells.; format: functional, Salmonella enterica subsp. enterica serovar Typhimurium; procedure, shortened: as §2
[27] = system: Salmonella typhimurium; test: compound was tested for mutagenicity against Salmonella tester strain TA 1535 with out hamster S9 mix (3 mg/plate) in cells at dose of 10 ug; format: functional, Salmonella enterica subsp. enterica serovar Typhimurium; procedure, shortened: as §1
[28] = system: Cricetinae gen. sp.; test: as §3; format: functional; procedure, shortened: as §1

## CN(Cc1cccc(Cl)c1)N=O
[1]
  Log 1/C: -1.512
[2]
  No. of revertants per plate: 15
[3]
  Activity: 17
[4]
  No. of revertants per plate: 215

## COc1ccc(CN(C)N=O)cc1
[2]
  No. of revertants per plate: 15
[3]
  Activity: 12
[4]
  No. of revertants per plate: 24

## CN(Cc1ccc(F)cc1)N=O
[5]
  No. of revertants per plate: 20
[6]
  No. of revertants per plate: 19
[1]
  Log 1/C: -2.969
[7]
  No. of revertants per plate: 39
[8]
  No. of revertants per plate: 94
[9]
  No. of revertants per plate: 15
[10]
  No. of revertants per plate: 18
[11]
  No. of revertants per plate: 71
[12]
  No. of revertants per plate: 22
[13]
  No. of revertants per plate: 16
[14]
  No. of revertants per plate: 15
[15]
  No. of revertants per plate: 21
[16]
  No. of revertants per plate: 11
[17]
  Activity: 8
[18]
  No. of revertants per plate: 27
[19]
  No. of revertants per plate: 21
[20]
  No. of revertants per plate: 71
[3]
  Activity: 15
[21]
  No. of revertants per plate: 126
[22]
  No. of revertants per plate: 22
[23]
  No. of revertants per plate: 15
[24]
  No. of revertants per plate: 8
[25]
  Activity: 19
[26]
  Activity: 24
[27]
  No. of revertants per plate: 17

## COC(=O)c1ccc(CN(C)N=O)cc1
[2]
  No. of revertants per plate: 15
[3]
  Activity: 14
[4]
  No. of revertants per plate: 18

## CN(Cc1ccc(C#N)cc1)N=O
[1]
  Log 1/C: -2.78
[2]
  No. of revertants per plate: 12
[3]
  Activity: 15
[4]
  No. of revertants per plate: 180

## CN(Cc1cccc(Br)c1)N=O
[1]
  Log 1/C: -1.552
[2]
  No. of revertants per plate: 11
[3]
  Activity: 11
[4]
  No. of revertants per plate: 223

## CN(Cc1ccc(Cl)cc1)N=O
[5]
  No. of revertants per plate: 21
[6]
  No. of revertants per plate: 24
[1]
  Log 1/C: -1.933
[7]
  No. of revertants per plate: 77
[8]
  No. of revertants per plate: 166
[9]
  No. of revertants per plate: 19
[10]
  No. of revertants per plate: 17
[11]
  No. of revertants per plate: 136
[12]
  No. of revertants per plate: 19
[13]
  No. of revertants per plate: 19
[14]
  No. of revertants per plate: 17
[15]
  No. of revertants per plate: 14
[16]
  No. of revertants per plate: 19
[17]
  Activity: 19
[18]
  No. of revertants per plate: 42
[19]
  No. of revertants per plate: 21
[20]
  No. of revertants per plate: 221
[3]
  Activity: 22
[21]
  No. of revertants per plate: 192
[22]
  No. of revertants per plate: 24
[23]
  No. of revertants per plate: 18
[24]
  No. of revertants per plate: 16
[25]
  Activity: 23
[26]
  Activity: 22
[27]
  No. of revertants per plate: 18

## CN(Cc1ccc(Br)cc1)N=O
[5]
  No. of revertants per plate: 14
[6]
  No. of revertants per plate: 13
[1]
  Log 1/C: -1.998
[7]
  No. of revertants per plate: 32
[8]
  No. of revertants per plate: 183
[9]
  No. of revertants per plate: 12
[10]
  No. of revertants per plate: 14
[11]
  No. of revertants per plate: 64
[12]
  No. of revertants per plate: 16
[13]
  No. of revertants per plate: 10
[14]
  No. of revertants per plate: 15
[15]
  No. of revertants per plate: 21
[16]
  No. of revertants per plate: 11
[17]
  Activity: 14
[18]
  No. of revertants per plate: 21
[19]
  No. of revertants per plate: 15
[20]
  No. of revertants per plate: 155
[3]
  Activity: 12
[21]
  No. of revertants per plate: 201
[22]
  No. of revertants per plate: 14
[23]
  No. of revertants per plate: 12
[24]
  No. of revertants per plate: 13
[25]
  Activity: 17
[26]
  Activity: 13
[27]
  No. of revertants per plate: 18

## CN(Cc1ccccc1)N=O
[1]
  Log 1/C: -3.416
[2]
  No. of revertants per plate: 17
[28]
  No. of revertants per plate: 14
[3]
  Activity: 19
[4]
  No. of revertants per plate: 60

## CN(Cc1cccc([N+](=O)[O-])c1)N=O
[1]
  Log 1/C: -1.796

## COc1cccc(CN(C)N=O)c1
[1]
  Log: -1.886 (degrees C)-1
[2]
  No. of revertants per plate: 18
[3]
  Activity: 25
[4]
  No. of revertants per plate: 145

## CN(Cc1ccc([N+](=O)[O-])cc1)N=O
[1]
  Log 1/C: -2.202
[2]
  No. of revertants per plate: 23
[3]
  Activity: 19
[4]
  No. of revertants per plate: 176

## CN(Cc1ccc(C(=O)O)cc1)N=O
[2]
  No. of revertants per plate: 21
[3]
  Activity: 13
[4]
  No. of revertants per plate: 15

## Cc1cccc(CN(C)N=O)c1
[1]
  Log 1/C: -3.039
[2]
  No. of revertants per plate: 14
[3]
  Activity: 16
[4]
  No. of revertants per plate: 106

## CN(Cc1cccc(C(F)(F)F)c1)N=O
[1]
  Log 1/C: -1.961
[2]
  No. of revertants per plate: 18
[3]
  Activity: 21
[4]
  No. of revertants per plate: 127

## CN(Cc1cccc(C#N)c1)N=O
[1]
  Log 1/C: -2.139
[2]
  No. of revertants per plate: 3053
[3]
  Activity: 14
[4]
  No. of revertants per plate: 185
